For one molecule, Inhibition results are on record in BindingDB's records for doi:10.1021/acs.jmedchem.1c00739 (2021).

The target of the experiment is Protein kinase C alpha type (Homo sapiens, UniProt P17252). The experiment can be described thus: Displacement of [3H]-PDBu from recombinant human PKCalpha at 30 uM by scintillation counter method relative to control. Put shortly:
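Competition of 2 nM [3H]PDBu by test ligand at a single fixed concentration (value in line); 50 mM Tris-HCl pH 7.4, 100 μg/mL porcine brain phosphatidylserine, 5 mg/mL bovine IgG, 0.003% Tx-100, 20 ng/tube enzyme; 0.1 mM Ca2+ for PKCα, 1 mM EGTA for PKCε. 5 min at 37 °C, PEG precipitation, bound and free counted separately; nonspecific with 10 μM cold PDBu; triplicates.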

For the molecule `Cc1ccc(-c2cn(CC3(CO)C/C(=C\CC(CC(C)C)CC(C)C)C(=O)O3)nn2)cc1` (stereo unspecified), the Inhibition (as a rule, the share of the control response that was lost under treatment) was found to be 21%.
